14 molecules from ChEMBL document CHEMBL1926547, “Structure based drug design, synthesis and evaluation of 4-(benzyloxy)-1-phenylbut-2-yn-1-ol derivatives as 5-lipoxygenase inhibitors” (Eur J Med Chem, 2012) can be followed below.

Activity calls are given as the source filed them. The calls are words filed in the database; no cut-off is given here.

Series [1] concerns the target T1, Polyunsaturated fatty acid 5-lipoxygenase (Homo sapiens, UniProt P09917).
T1 sequence (P09917 whole entry): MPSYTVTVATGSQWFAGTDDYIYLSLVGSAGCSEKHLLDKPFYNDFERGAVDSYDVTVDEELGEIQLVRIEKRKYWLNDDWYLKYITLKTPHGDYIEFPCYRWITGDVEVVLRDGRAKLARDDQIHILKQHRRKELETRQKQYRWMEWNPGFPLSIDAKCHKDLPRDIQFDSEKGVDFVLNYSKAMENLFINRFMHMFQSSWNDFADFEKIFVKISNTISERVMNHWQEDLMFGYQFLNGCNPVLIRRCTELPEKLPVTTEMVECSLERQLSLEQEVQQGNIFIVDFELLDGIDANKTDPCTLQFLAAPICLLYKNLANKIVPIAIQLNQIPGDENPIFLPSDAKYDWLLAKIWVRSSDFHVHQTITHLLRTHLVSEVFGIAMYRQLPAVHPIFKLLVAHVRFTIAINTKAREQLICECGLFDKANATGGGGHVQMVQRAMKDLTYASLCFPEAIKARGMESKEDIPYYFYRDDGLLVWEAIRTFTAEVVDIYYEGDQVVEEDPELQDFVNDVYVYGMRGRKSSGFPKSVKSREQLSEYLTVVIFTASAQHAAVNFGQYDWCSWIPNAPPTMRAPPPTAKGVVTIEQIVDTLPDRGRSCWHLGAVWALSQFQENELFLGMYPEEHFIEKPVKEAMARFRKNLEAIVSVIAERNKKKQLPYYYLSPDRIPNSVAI
Kind of series: Inhibition of 5-LOX. The method in brief:
(§1)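 Purified 5-LOX, activity measured polarographically by Clark oxygen electrode as rate of O2 decrease. Enzyme in 100 mM phosphate pH 6.3, 3 mL final, with compound (DMSO stocks, various concentrations); reaction started with arachidonic acid 133 μM, 25 °C; maximal slope used. IC50 from concentration–inhibition curve; each assay repeated thrice.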

Series [2] relates to COLO 205. Kind of series: Growth inhibition of human COLO205 cells after 48 hrs by MTT assay. To be noted: COLO 205, 48 h. Type of series: functional. The procedure, abridged:
(§2)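 Cells kept in RPMI-1640 + 10% heat-inactivated FBS, penicillin/streptomycin, 2 mM glutamine, 37 °C 5% CO2; seeded 5×10^3/well the day before, washed with PBS, fresh medium. Compounds 0.1–100 μM, 48 h; MTT 4 h at 37 °C, formazan dissolved in DMSO, OD 570 nm. GI50 from dose-survival curves; three experiments in triplicate.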
On the technique in general: Formazan colour is commonly taken as a measure of viable cells.

Series [3] addresses T1, Polyunsaturated fatty acid 5-lipoxygenase. Description: Inhibition of 5-LOX assessed as decrease in oxygen concentration using arachidonic acid as substrate by polarigraphic method with Clark's oxygen electrode. The procedure, abridged:
as §1

The subject of series [4] is MDA-MB-231. Description: Growth inhibition of human MDA-MB-231 cells after 48 hrs by MTT assay. Type of series: functional. The conditions noted are these: MDA-MB-231, 48 h. The procedure, abridged:
as §2

In series [5] the test system is HaCaT. Kind of series: Cytotoxicity against human HaCaT cells at up to 100 uM after 48 hrs by MTT assay. Type of series: cell-based. The method in brief:
as §2

For series [6], the system named is HepG2. Kind of series: Growth inhibition of human HepG2 cells after 48 hrs by MTT assay. The conditions noted are these: HepG2, 48 h. Type of series: functional. The method in brief:
as §2

The target of series [7] is T2, Polyunsaturated fatty acid 5-lipoxygenase (Homo sapiens) (UniProt P09917).
T2 sequence (whole entry): T1 sequence (P09917 whole entry)
Kind of series: Irreversible inhibition of 5-LOX assessed as decrease in oxygen concentration using arachidonic acid as substrate at 10-fold increased enzyme concentration pre-incubated for 5 mins before substrate addition by polarigraphic method with Clark's oxygen electrode. The method in brief: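 Oxygen-electrode 5-LOX assay run with 10-fold excess enzyme: enzyme and compound incubated 5 min, then reaction initiated with arachidonic acid 133 μM; AA-861 control.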

For series [8], the target named is T2, Polyunsaturated fatty acid 5-lipoxygenase (Homo sapiens). Description: Inhibition of 5-LOX assessed as decrease in oxygen concentration using arachidonic acid as substrate by polarigraphic method with Clark's oxygen electrode in presence of 0.1 mg/mL BSA. The method in brief:
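Oxygen-electrode 5-LOX assay (phosphate pH 6.3, 25 °C) with enzyme pre-incubated with BSA 0.1 mg/mL plus compound before starting with arachidonic acid 133 μM; reduced inhibition taken as sign of non-specific binding. AA-861 control.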

The target is the same in series [9]. Description: Irreversible inhibition of 5-LOX assessed as decrease in oxygen concentration using arachidonic acid as substrate measured after dilution by polarigraphic method with Clark's oxygen electrode.
In series [10] the test system is Mus musculus. Description: Antiinflammatory activity against LPS-induced inflammation in BALB/c mouse acute lung injury model assessed as reduction in inflammatory cells infiltration at 50 mg/kg, ip administered 1 hr prior to LPS challenge measured after 12 hrs by hematoxylin and eosin staining based light microscopy. Set-up: dose 50 mg/kg. Type of series: functional, organism-based. The method in brief: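 Male BALB/c mice (20–25 g, 6/group, fasted 8 h) anesthetized with ketamine/xylazine; LPS 25 μg (1 mg/kg) intratracheal in 50 μL PBS; test agent 50 mg/kg ip 1 h before; PBS vehicle controls. At 12 h right lungs inflated, fixed in 10% buffered formaldehyde, paraffin-embedded, H&E stained; infiltration and wall thickening judged by light microscopy.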

The test system of series [11] is Mus musculus. Description: Antiinflammatory activity against LPS-induced inflammation in BALB/c mouse acute lung injury model assessed as reduction in wet/dry ratio of lung at 50 mg/kg, ip administered 1 hr prior to LPS challenge measured after 12 hrs. Type of series: functional, organism-based. Details: dose 50 mg/kg. The method in brief: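 In BALB/c males given intratracheal LPS (1 mg/kg) after ip dosing at 50 mg/kg 1 h earlier, left lungs excised at 12 h, rinsed thrice in PBS, blotted, weighed, oven-dried at 72 °C for 36–48 h and reweighed; wet/dry ratio indicates edema. Six mice per group.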

Series [12] relates to Mus musculus. Description: Antiinflammatory activity against LPS-induced inflammation in BALB/c mouse acute lung injury model assessed as reduction in total cell count bronchoalveolar lavage fluid at 50 mg/kg, ip administered 1 hr prior to LPS challenge measured after 12 hrs by Wright-Giemsa staining based hemocytometry. Type of series: functional, organism-based. Details: dose 50 mg/kg. The procedure, abridged: (§3)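 Male BALB/c mice (20–25 g, 6/group), intratracheal LPS 1 mg/kg in PBS under ketamine/xylazine, compound 50 mg/kg ip 1 h prior. At 12 h, lavage three times with 0.5 mL PBS via tracheal cannula; pellet resuspended; total cells by hemocytometer; differentials from ≥200 cells on Wright–Giemsa smear. Mean ± SEM, unpaired t-test.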

The subject of series [13] is Mus musculus. Kind of series: Antiinflammatory activity against LPS-induced inflammation in BALB/c mouse acute lung injury model assessed as reduction in protein level in bronchoalveolar lavage fluid at 50 mg/kg, ip administered 1 hr prior to LPS challenge measured after 12 hrs by Bradford assay. Type of series: functional, organism-based. Set-up: dose 50 mg/kg. The method in brief:
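Mouse LPS lung-injury model as described (BALB/c males, intratracheal LPS 1 mg/kg, compound 50 mg/kg ip 1 h beforehand). BAL fluid collected 12 h post-challenge, centrifuged 3000 rpm 10 min at 4 °C; supernatant stored −70 °C; protein by Bradford, expressed as mg/mL BALF. Six mice per group.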

Series [14] concerns Mus musculus. Kind of series: Antiinflammatory activity against LPS-induced inflammation in BALB/c mouse acute lung injury model assessed as reduction in macrophage count in bronchoalveolar lavage fluid at 50 mg/kg, ip administered 1 hr prior to LPS challenge measured after 12 hrs by Wright-Giemsa staining based hemocytometry. Set-up: dose 50 mg/kg. Type of series: functional, organism-based. The procedure, abridged: as §3

Series [15] relates to Mus musculus. Kind of series: Antiinflammatory activity against LPS-induced inflammation in BALB/c mouse acute lung injury model assessed as reduction in neutrophil count in bronchoalveolar lavage fluid at 50 mg/kg, ip administered 1 hr prior to LPS challenge measured after 12 hrs by Wright-Giemsa staining based hemocytometry. Type of series: functional, organism-based. Details: dose 50 mg/kg. The procedure, abridged:
as §3

Series [16] concerns Mus musculus. Kind of series: Antiinflammatory activity against LPS-induced inflammation in BALB/c mouse acute lung injury model assessed as reduction in alveolar wall thickening at 50 mg/kg, ip administered 1 hr prior to LPS challenge measured after 12 hrs by hematoxylin and eosin staining based light microscopy.

In series [1], `CCCC(O)C#CCOCc1ccccc1` (stereo not given) yielded an IC50 of 760 µM.
As for `CSc1ccc(COCC#CC(O)c2ccc(F)cc2)cc1` (stereo not given), the concentration for 50% growth inhibition (GI50) in [2] stood at 22 µM; in [4], 20 µM; in series [6] it was 31 µM. The IC50 in [3] is 12 µM. Moreover, the Activity result in series [5] is “Non-toxic”. Besides, the inhibition entry in [7] and in [9] was “Active” throughout. In addition, in series [8], the fold change (FC) stood at 1.
With `CC1=C(C)C(=O)C(CCCCC#CCCCC#CCO)=C(C)C1=O` [DOCEBENONE], in series [3], the half-maximal inhibitory concentration (IC50) was 1.7 µM.
Consider `CSc1ccc(COCC#CC(O)c2cccc([N+](=O)[O-])c2)cc1` (stereo not given), for which the concentration for 50% growth inhibition (GI50) amounted to 71 µM in series [2], 62 µM in [4] and 54 µM in [6]. The IC50 in series [3] was 62 µM.
For `COc1cc(C(O)C#CCOCc2ccc(SC)cc2)cc(OC)c1OC` (stereo not given), the 50% growth inhibitory concentration (GI50) in [2], in [4] and in series [6] was 100 µM throughout. Further, the IC50 in series [3] is 80 µM.
In the case of `COc1cccc(C(O)C#CCOCc2ccc(SC)cc2)c1OC` (stereo not given), the IC50 in series [3] is 69 µM.
Turning to `CSc1ccc(COCC#CC(O)c2ccc(C(C)C)cc2)cc1` (stereo not given), the figures for the GI50 in series [2], in series [4] and in [6] were 12 µM, 15 µM and 22 µM, respectively. For the same molecule, the inhibition entry in [10], in series [12], in [13], in series [14], in series [15] and in series [7] was “Active” each time. The inhibition entry in [16] and in series [9] was “Active” throughout. The outcome in series [11] was Active. Moreover, in series [3], the IC50 was 8 µM. The Activity result in series [5] was “Non-toxic”. The fold change (FC) in [8] is 1.
Regarding `CSc1ccc(COCC#CC(O)c2ccc(C#N)cc2)cc1` (stereo not given), the concentration for 50% growth inhibition (GI50) came out at 71 µM in series [2], 62 µM in series [4] and 54 µM in [6]. For the same molecule, the IC50 in [3] came out at 41 µM.
With `OC(C#CCOCc1ccccc1)c1ccccc1` (stereo not given), in series [3], the 50% inhibitory concentration (IC50) was more than 100 µM.
With `COc1ccc(C(O)C#CCOCc2ccc(SC)cc2)cc1` (stereo not given), the IC50 in [3] was more than 100 µM.
For `COc1ccc(C(O)C#CCOCc2ccc(SC)cc2)cc1OC` (stereo not given), in series [3], the IC50 was 80 µM.
As for `CCCCCC(O)C#CCOCc1ccc(SC)cc1` (stereo not given), the IC50 in series [3] was more than 100 µM.
Take `Cc1ccc(-c2cc(C(F)(F)F)nn2-c2ccc(S(N)(=O)=O)cc2)cc1`: the inhibition entry in series [10], in series [12], in series [13], in series [14], in series [15] and in [16] was “Active” each time. Further, in series [11], the result was Active.
With `COc1ccc(C(O)C#CCOCc2ccc(SC)cc2)c(OC)c1OC` (stereo not given), the IC50 in series [3] turned out to be 72 µM.

A word on the IC50: it is the concentration at which inhibition is half-maximal. For orientation: GI50 means the concentration at which growth is held to half of that of the control.
